{"source": "PubChem BioAssay AID602189", "about": "(Broad Institute, 2012)", "note": "Inconclusive results are not listed. Activity calls are given as the source filed them.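 The calls were made as follows: active = signal drop in every repeat run, with half-maximal concentration at most twice the top valid concentration; inconclusive = the separate test runs give conflicting calls; inactive = inactive in every test run.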", "data": [{"tested_on": "not listed separately", "assay": "C. albicans CaCi-17 growth inhibition, confirmation, clinical isolate, Alamar Blue, dry powder (AID 602189)", "details": "C. albicans CaCi-17 growth, Alamar Blue fluorescence, 48 h; at 26 µM (top of the series)", "how_it_was_run": "(§1)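 Assay system: fluconazole-resistant clinical isolate CaCi-17, whole fungal cells; Input: inoculum OD600 0.00015; Doses: compound delivered by pin transfer; Timing: 48 h compound exposure, 37 °C, static, humidified; Detection: Alamar Blue fluorescence after 2 h; Evaluation: growth inhibition, shown by reduced Alamar Blue fluorescence; Benchmarks: 10 µM amphotericin B as positive control.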", "values": [{"molecule": "CCOC(=O)N1C(=O)C2(CCCCC2)N(c2ccc(C)cc2)C1=S", "activity change, negative = inhibition": "-10.2% (inactive)"}, {"molecule": "O=C(Nc1nc(-c2ccc3c(c2)CCCC3)cs1)c1ccccc1", "activity change, negative = inhibition": "-2.83% (inactive)"}, {"molecule": "NC(=O)c1cccc(C(=O)Nc2nc(-c3ccc4c(c3)CCCC4)cs2)c1", "activity change, negative = inhibition": "21.1% (inactive)"}, {"molecule": "Cc1ccc(C(=O)Nc2nnc(-c3ccccc3)o2)cc1C", "activity change, negative = inhibition": "-7.38% (inactive)"}, {"molecule": "O=C(Nc1nc(-c2ccccc2)cs1)c1ccc(Br)s1", "activity change, negative = inhibition": "-6.92% (inactive)"}, {"molecule": "C=CCNC(=S)N/N=C(\\C)c1ccccn1", "activity change, negative = inhibition": "-32.2% (inactive)"}, {"molecule": "O=C(Nc1nc(-c2ccccn2)cs1)c1ccccc1", "activity change, negative = inhibition": "57.1% (inactive)"}]}, {"tested_on": "C. albicans CaCi-17 growth, Alamar Blue fluorescence, 48 h", "assay": "C. albicans CaCi-17 growth inhibition, confirmation, clinical isolate, Alamar Blue, dry powder (AID 602189)", "details": "not given", "how_it_was_run": "as §1", "units": {"AC50": "µM"}, "values": [{"molecule": "O=C(Nc1nnc(-c2ccc3c(c2)CCCC3)o1)c1ccccc1", "AC50": 25.9}, {"molecule": "O=C(Nc1nc(-c2ccccn2)cs1)c1ccc(Cl)s1", "AC50": 10.5}, {"molecule": "C/C(=N\\NC(=O)c1cc2ccccc2cc1O)c1ccccn1", "AC50": 5.54}, {"molecule": "CN1CCN(C(c2ccc(C(F)(F)F)cc2)c2ccc3cccnc3c2O)CC1", "note": "(stereo not drawn)", "AC50": 7.72}, {"molecule": "Oc1c(CN2CCc3ccccc3C2)cc(Cl)c2cccnc12", "AC50": 5.46}, {"molecule": "Oc1c(C(c2ccc(Cl)cc2)N2CCCC2)ccc2cccnc12", "note": "(stereo not drawn)", "AC50": 8.73}, {"molecule": "O=C(NNC(=S)Nc1ccc(Cl)c(Cl)c1)c1ccccn1", "AC50": 1.86}, {"molecule": "Oc1c(C(c2ccccc2Cl)N2CCCCC2)ccc2cccnc12", "note": "(stereo not drawn)", "AC50": 11.7}, {"molecule": "O=C(Oc1c(Cl)cc(Cl)c2cccnc12)c1ccco1", "AC50": 1.5}, {"molecule": "O=C(Nc1nc(-c2ccccn2)cs1)c1ccc(Br)s1", "AC50": 4.94}, {"molecule": "O=C(Nc1nnc(-c2ccc3c(c2)CCCC3)o1)c1ccc(Cl)cc1Cl", "AC50": 17.3}]}]}
